# High-throughput results deposited in PubChem BioAssay by The Scripps Research Institute Molecular Screening Center.
# An excerpt weighted towards active compounds, which were near 1.9% of everything screened.
# CHRM4 antagonist: antagonists of human muscarinic M4 receptor (CHRM4); P08173; CHO-hM4 cells, ACh EC80, Fluo-8 calcium fluorescence; inhibition, % at 3 µM; 360,000 tested, 0.73% active; AID 624125;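 active means inhibition above its plate's cutoff, the mean inhibition of sample wells plus 3 SD, cut at about 27% in these data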;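 further: 0% = acetylcholine EC80 with DMSO and 100% = DMSO without agonist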
# M4 PAM: potentiates acetylcholine response at human M4 receptor; 360,000 tested, 0.4% active; activation, % at 3 µM; AID 624126; CHO-K1 hM4/Gqi5, Fluo-8 calcium fluorescence, ACh EC20; 0% = ACh EC20, 100% = maximal ACh;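 active means activation above its plate's cutoff, the mean activation of sample wells plus 3 SD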
# M5 PAM: potentiates acetylcholine response at human M5 receptor. CHO-K1 hM5, Fluo-8 calcium, ACh EC20 PAM; 0% = ACh EC20, 100% = ACh EC100. activation, % at 3 µM. 360,000 tested, 0.3% active;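 active means activation above the run cutoff, the mean activation of all test compounds plus 3 SD, cut at about 18% in these data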
# Target sequence (P08912 whole entry, looked up): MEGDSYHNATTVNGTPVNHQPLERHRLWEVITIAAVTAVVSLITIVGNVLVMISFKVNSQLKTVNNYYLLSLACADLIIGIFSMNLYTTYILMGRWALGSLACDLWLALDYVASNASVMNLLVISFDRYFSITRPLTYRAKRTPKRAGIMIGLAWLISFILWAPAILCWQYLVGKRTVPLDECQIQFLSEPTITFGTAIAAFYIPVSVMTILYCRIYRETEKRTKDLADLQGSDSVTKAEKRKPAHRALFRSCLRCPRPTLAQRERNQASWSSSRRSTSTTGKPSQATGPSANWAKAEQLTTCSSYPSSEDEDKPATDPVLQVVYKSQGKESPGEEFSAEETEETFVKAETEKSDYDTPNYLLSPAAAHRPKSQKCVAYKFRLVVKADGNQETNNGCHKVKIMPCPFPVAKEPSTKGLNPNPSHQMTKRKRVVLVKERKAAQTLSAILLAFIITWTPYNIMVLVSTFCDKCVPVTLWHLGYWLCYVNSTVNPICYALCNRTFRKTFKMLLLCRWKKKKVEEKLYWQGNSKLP
#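 Replicates: One well per compound, no replicates | System: Human M5 receptor in CHO-K1 cells | Benchmarks: Low control EC20 acetylcholine (0%), high control EC100 acetylcholine (100%) | Probe or stimulus: Acetylcholine, EC20 level | Times: Fluo-8 loading 80 min at 37 °C plus 30 min room temperature | Signal: Intracellular calcium via Fluo-8 fluorescence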
# CHRM5 agonist: CHRM5 agonism in calcium assay | CHO-K1 hM5 cells, Fluo-8 calcium fluorescence; 0% DMSO wells, 100% maximal acetylcholine response | activation, % at 3 µM | 360,000 tested, 0.19% active | AID 624037;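 active means activation above the run's mean over test compounds plus 3 SD, cut at about 23% in these data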;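 further: signal is peak over basal fluorescence ratio across the kinetic read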
# CHRM5 antagonist: antagonists of human muscarinic M5 receptor (CHRM5). P08912. CHO-hM5 cells, Fluo-8 calcium fluorescence, ACh EC80. inhibition, % at 3 µM. 360,000 tested, 0.59% active;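 active means inhibition above a per-plate cutoff, the mean of that plate's test compounds plus 3 SD, cut at about 27% in these data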;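 further: 0% = acetylcholine EC80 with DMSO and 100% = DMSO without agonist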
# M4 ag: agonists of human muscarinic M4 receptor (CHRM4); P08173; AID 624127; activation, % at 3 µM; CHO-K1 hM4/Gqi5, Fluo-8 calcium fluorescence; vehicle 0%, full acetylcholine response 100%; 360,000 tested, 0.14% active;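 active means activation above the run mean over all test wells plus 3 SD, cut at about 32% in these data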;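 further: peak over basal fluorescence ratio per well then scaled between controls; 0% = DMSO wells and 100% = acetylcholine at EC100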
# * hit, by the source's call.
SMILES,CHRM4 antagonist,M4 PAM,M5 PAM,CHRM5 agonist,CHRM5 antagonist,M4 ag
O=C(NCC(=O)N(Cc1ccccc1)C(C(=O)NC1CCCC1)c1cccnc1)c1ccco1 (stereo unspecified),2.0,18.0*,8.3,-6.2,6.4,1.5
CCOCCCNC(=O)C(c1ccc(C)cc1)N(Cc1ccc2c(c1)OCO2)C(=O)CNC(C)=O (stereo unspecified),-1.8,23.6*,4.0,2.1,2.0,2.2
O=C(CN(c1cccc(Cl)c1)S(=O)(=O)c1ccc(Cl)cc1)NCc1ccccn1,-7.4,19.6,-1.5,-1.5,-5.2,3.3
Cc1ccc(NC(=O)c2cnccn2)cc1S(=O)(=O)N1CCCCCC1,-0.8,3.0,-3.9,-2.1,28.1*,0.8
CNC(=O)c1cc(S(=O)(=O)N2CC(C)OC(C)C2)ccc1N1CCOCC1 (stereo unspecified),16.2,-1.8,-7.2,-1.8,19.9,0.1
O=C(Nc1ccc(Oc2ccccc2)cc1)c1csc([C@@H]2C[C@H](O)[C@@H](CO)O2)n1,3.4,-7.5,-13.9,6.6,9.7,16.5
Cn1c(N)c(C(=O)COC(=O)Cc2ccc(Br)cc2)c(=O)n(C)c1=O,-10.4,14.2,8.8,1.6,-10.1,0.6
CCCS(=O)(=O)NC(=O)C1(C)CCN(C(=O)c2cccc(C)c2C)C1 (stereo unspecified),-10.6,18.8*,-0.8,-0.4,-6.2,0.9
Cc1ccc(C2=N/C(=C/N3CCOCC3)C(=O)O2)cc1,-4.7,3.1,38.4*,-0.1,-4.4,-0.1
O=C(COc1ccccc1[N+](=O)[O-])c1ccccc1,1.9,3.1,-5.9,-2.2,12.9,0.5
Nc1c(-c2ccc(Cl)cc2)cnn1-c1cccc([N+](=O)[O-])c1,10.5,-9.6,-19.1,-6.3,33.2*,2.4
CNC(=O)C(=O)Nc1nc(C23CC4CC(CC(C4)C2)C3)cs1,0.5,2.8,19.1*,-3.6,-9.1,1.2
Fc1ccc2[nH]c3c(NCc4ccccc4)ncnc3c2c1,8.8,-10.3,-16.1,9.7,36.6*,23.3
CCOc1ccc(/C=N/NC(=O)c2nnn(-c3nonc3N)c2-c2cccs2)cc1,2.9,-2.0,6.2,32.7*,6.8,33.2*
Cc1nnc(SCCn2c(N3CCC(C)CC3)nc3c2c(=O)[nH]c(=O)n3C)s1,-6.9,10.1,2.8,2.1,-9.5,1.8
O=C(CNC(=O)c1nc[nH]c1C(=O)N1CCNCC1)OCc1ccccc1,-8.6,8.3,4.0,6.2,-14.7,1.4
CCNS(=O)(=O)c1ccc(OCCNS(C)(=O)=O)cc1,0.2,8.2,-0.6,0.4,3.4,0.9
Cc1cc(C)c(CN2CCN(C(=O)Cn3ccc(N)nc3=O)CC2)c(C)c1,-9.0,13.2,-2.4,-6.4,5.6,0.7
COC(=O)c1onc(-c2c(C)cc(C)cc2C)c1C(=O)OC,-12.1,7.0,12.2,-3.8,-8.4,-1.4
Cc1ccccc1C(=O)NN1C(=O)CSC1=S,4.2,5.0,-1.5,1.0,-6.4,1.5
COc1ccc(NC(=S)NCc2cccnc2)cc1OC,-11.1,23.4*,19.6*,-0.8,-10.8,3.8
CC1CCCN(c2nc3ccsc3c(=O)s2)C1 (stereo unspecified),28.1*,-29.3,-10.0,-7.4,-0.4,-2.7
CN(C)S(=O)(=O)c1ccc(C(=O)N2CCN=C2SCc2cccnc2)cc1,14.2,19.5*,4.0,-5.0,-1.3,2.1
CN(C)CCCC1(O)c2ccccc2CCc2ccccc21,10.4,-13.5,-17.5,-6.7,9.6,11.1
CCC(C)[C@H]1CNC(=O)C(=O)N1CC(C)(C)C (stereo partly specified),2.6,16.6,5.1,1.6,-9.2,0.5
SMILES,CHRM4 antagonist,M4 PAM,M5 PAM,CHRM5 agonist,CHRM5 antagonist,M4 ag
Cn1c(CC(=O)NNC(=O)c2ccccc2[N+](=O)[O-])nc2ccccc21,2.8,0.6,4.3,3.1,5.4,-0.6
CN(C)S(=O)(=O)c1cccc(CSCc2cccc(S(=O)(=O)N(C)C)c2)c1,19.4,-10.5,-15.5,11.1,41.1*,14.8
COC(=O)c1c(NC(=O)c2ccccc2)sc2c1CC(C)(C)NC2(C)C,-0.2,-2.9,-8.1,-0.2,0.3,1.3
Cc1ccccc1C(=O)N1CCC(C(=O)OCC(=O)Nc2cccc([N+](=O)[O-])c2C)CC1,-16.3,8.8,-3.6,3.5,3.5,7.2
O=C1NN=C2CCCCCCC12 (stereo unspecified),90.6*,-11.6,-34.0,-5.5,24.2,0.9
N=C1/C(=C\c2coc3ccccc3c2=O)C(=O)N=C2SC=CN12,37.8*,-43.4,-33.5,108.9*,34.1*,106.8*
CC(C)[C@H](NC(=O)OC(C)(C)C)c1cc(C(=O)N(C)CCN(C)C)c(N)s1,-7.2,8.8,-0.1,-1.3,-5.5,1.5
NS(=O)(=O)c1ccc(NC(=S)Nc2ccn(Cc3cccc4ccccc34)n2)cc1,3.4,2.3,-1.5,-0.4,-3.7,4.6
CN(C)c1nc(OCCOC(=O)c2ccccc2)nc(N(C)C)n1,2.3,0.8,-5.5,26.2*,-6.1,-0.3
Cc1cc(N/N=C/c2ccc(O)cc2O)nc(-c2ccccc2O)n1,29.9*,-25.2,-16.9,4.6,23.9,21.3
O=c1[nH]c(C2CCN(S(=O)(=O)c3ccccc3)CC2)nc2c1nnn2Cc1ccc2c(c1)OCCO2,95.1*,-11.2,4.7,-5.5,2.4,-1.3
CCOC(=O)Cn1c(=N)n(CCOc2ccc(OC)cc2)c2ccccc21,7.2,4.5,5.5,-5.0,0.6,2.5
CCN(C(=O)CSc1nncs1)c1c(N)n(Cc2ccccc2)c(=O)[nH]c1=O,-17.1,1.9,28.9*,-1.7,-7.2,0.6
COc1ccc(NC(=O)CSc2nnc(NC(=O)c3ccc(S(=O)(=O)N4CCOCC4)cc3)s2)cc1,22.9,5.1,23.0*,7.4,15.5,0.8
Cc1ccccc1NS(=O)(=O)c1ccc2c(c1)NC(=O)CO2,-6.0,4.7,1.4,0.2,3.7,2.1
CC(=O)N1CCN(C(=O)c2ccc(OC3CCN(CCc4ccccc4)CC3)cc2)CC1,10.8,-10.9,-7.0,-8.7,17.2,0.3
Cc1ccc(C)c(NC(=O)C2CCCN(S(=O)(=O)c3cccnc3)C2)c1 (stereo unspecified),3.5,4.5,-3.1,-2.0,11.5,1.6
CC(C)(C)C(=O)NC(=S)NNC(=O)c1ccc(Cl)cc1Cl,44.4*,-43.9,-33.4,97.8*,35.6*,139.4*
CS(=O)(=O)Nc1ccc2c(c1)[C@@H]1C[C@@H](CC(=O)NCc3cccnc3)O[C@H](CO)[C@@H]1O2,-12.2,3.2,-1.4,0.8,1.9,0.3
Cc1ccc(CC2C(=O)N(CC(=O)O)C(=O)C2C)cc1 (stereo unspecified),28.8*,14.9,-0.5,0.9,3.4,1.0
Cc1ccc(S(=O)(=O)Nc2cccc3ncccc23)s1,27.9*,-2.3,-16.4,-10.4,26.2,2.1
Nc1ccc2nc(SCC(=O)Nc3ccc(N4CCOCC4)c(Cl)c3)sc2c1,6.1,-11.3,-20.9,4.8,27.4*,13.7
C=CCN1CC(=O)N2Cc3[nH]c4ccccc4c3C[C@H]2C1=O,43.1*,-16.5,-10.9,-1.2,10.8,0.8
